Results from ChEMBL document CHEMBL3097989, “Antimicrobial activity of de novo designed cationic peptides against multi-resistant clinical isolates” (Eur J Med Chem, 2014).
Where a SMILES comes first, the peptide text is derived from it.

Experiments:
Format in all cases: functional
Klebsiella pneumoniae [1] = test: Antibacterial activity against Klebsiella pneumoniae M9310 clinical isolate expressing blaCTX-M-2, blaTEM-1 and blaSHV-1 gene by microdilution test
Procedure, shortened: (§1)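 MIC by standard broth microdilution following CLSI recommendations, in Mueller Hinton broth supplemented with Ca²⁺ (20-25mg/L) and Mg²⁺ (10-12.5mg/L); peptides tested against a panel of multi-resistant clinical isolates plus ATCC reference strains.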

Enterococcus faecalis [2] = test: Antibacterial activity against Enterococcus faecalis M4899 clinical isolate expressing vanB gene by microdilution test; procedure, shortened: as §1
Enterococcus gallinarum = test: Antibacterial activity against Enterococcus gallinarum M2723 clinical isolate expressing vanC1 and vanA gene by microdilution test; procedure, shortened: as §1
Pseudomonas aeruginosa [3] = test: Antibacterial activity against Pseudomonas aeruginosa M7712 clinical isolate expressing blaSPM gene by microdilution test
Procedure, shortened: (§2)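 MIC by standard broth microdilution following CLSI recommendations, in Mueller Hinton broth supplemented with Ca²⁺ (20-25 mg/L) and Mg²⁺ (10-12.5 mg/L); ATCC reference strains included in the panel.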

Pseudomonas aeruginosa [4] = test: Antibacterial activity against Pseudomonas aeruginosa M7728 clinical isolate expressing blaIMP gene by microdilution test; procedure, shortened: as §2
Pseudomonas aeruginosa [5] = test: Antibacterial activity against Pseudomonas aeruginosa M7525 clinical isolate expressing blaSPM gene by microdilution test; procedure, shortened: as §2
Pseudomonas aeruginosa [6] = test: Antibacterial activity against Pseudomonas aeruginosa M5109 clinical isolate expressing blaVIM and blaGES-1 gene by microdilution test; procedure, shortened: as §2
Staphylococcus aureus [7] = test: Antibacterial activity against Staphylococcus aureus M6784 clinical isolate expressing mecA gene by microdilution test; procedure, shortened: as §2
Enterococcus faecium [8] = test: Antibacterial activity against Enterococcus faecium M2664 clinical isolate expressing vanA gene by microdilution test; procedure, shortened: as §1
Escherichia coli [9] = test: Antibacterial activity against Escherichia coli ATCC 25922 by microdilution test; procedure, shortened: as §1
Klebsiella pneumoniae [10] = test: Antibacterial activity against Klebsiella pneumoniae M11245 clinical isolate expressing blaKPC-2 and blaPER-2 gene by microdilution test; procedure, shortened: as §1
Acinetobacter sp. [11] = test: Antibacterial activity against Acinetobacter sp. PFAV1 clinical isolate expressing blaOXA-51, blaOXA-58 and blaPER gene by microdilution test; procedure, shortened: as §1
Enterococcus faecalis [12] = test: Antibacterial activity against Enterococcus faecalis ATCC 51299 clinical isolate expressing vanB gene by microdilution test; procedure, shortened: as §1
Escherichia coli [13] = test: Antibacterial activity against Escherichia coli PNEU23 clinical isolate expressing blaOXA-GIII and blaTEM-1 gene by microdilution test; procedure, shortened: as §1
Pseudomonas aeruginosa [14] = test: Antibacterial activity against Pseudomonas aeruginosa M7723 clinical isolate expressing blaKPC-2 gene by microdilution test; procedure, shortened: as §2
[15] = system: Staphylococcus epidermidis; test: Antibacterial activity against Staphylococcus epidermidis M2919 clinical isolate expressing mecA gene by microdilution test; procedure, shortened: as §2
Klebsiella pneumoniae [16] = test: Antibacterial activity against Klebsiella pneumoniae M9885 clinical isolate expressing blaKPC-2 gene by microdilution test; procedure, shortened: as §1
Staphylococcus hominis [17] = test: Antibacterial activity against Staphylococcus hominis M2973 clinical isolate expressing mecA gene by microdilution test; procedure, shortened: as §2
[18] = system: Staphylococcus saprophyticus; test: Antibacterial activity against Staphylococcus saprophyticus M2981 clinical isolate expressing mecA gene by microdilution test; procedure, shortened: as §2
Staphylococcus aureus [19] = test: Antibacterial activity against Staphylococcus aureus M2832 clinical isolate expressing mecA gene by microdilution test; procedure, shortened: as §2
Enterococcus faecium [20] = test: Antibacterial activity against Enterococcus faecium M2481 clinical isolate expressing vanB gene by microdilution test; procedure, shortened: as §1
Escherichia coli [21] = test: Antibacterial activity against Escherichia coli M7859 clinical isolate expressing blaCIT gene by microdilution test; procedure, shortened: as §1
[22] = system: Staphylococcus haemolyticus; test: Antibacterial activity against Staphylococcus haemolyticus M3014 by microdilution test; procedure, shortened: as §2
Staphylococcus hominis [23] = test: Antibacterial activity against Staphylococcus hominis M2967 clinical isolate expressing mecA gene by microdilution test; procedure, shortened: as §2
Pseudomonas aeruginosa [24] = test: Antibacterial activity against Pseudomonas aeruginosa PCOS12 by microdilution test; procedure, shortened: as §2
Klebsiella pneumoniae [25] = test: Antibacterial activity against Klebsiella pneumoniae M7647 clinical isolate expressing blaVIM, blaCTX-M-2, blaTEM-1 and blaSHV-1 gene by microdilution test; procedure, shortened: as §1
Enterococcus faecalis [26] = test: Antibacterial activity against Enterococcus faecalis M6383 clinical isolate expressing vanA gene by microdilution test; procedure, shortened: as §1
Acinetobacter sp. [27] = test: Antibacterial activity against Acinetobacter sp. M9013 clinical isolate expressing blaOXA-51 and blaIMP gene by microdilution test; procedure, shortened: as §1
Pseudomonas aeruginosa [28] = test: Antibacterial activity against Pseudomonas aeruginosa M13513 clinical isolate expressing blaKPC-2 gene by microdilution test; procedure, shortened: as §1
Escherichia coli [29] = test: Antibacterial activity against Escherichia coli PABC11 clinical isolate expressing blaCTX-M-2 gene by microdilution test; procedure, shortened: as §1
Enterococcus faecium [30] = test: Antibacterial activity against Enterococcus faecium M6261 by microdilution test; procedure, shortened: as §1
Enterococcus faecalis [31] = test: Antibacterial activity against Enterococcus faecalis M6983 clinical isolate expressing vanA gene by microdilution test; procedure, shortened: as §1
Acinetobacter sp. [32] = test: Antibacterial activity against Acinetobacter sp. M7489 clinical isolate expressing blaOXA-51 and blaTEM gene by microdilution test; procedure, shortened: as §1
Enterococcus faecium [33] = test: Antibacterial activity against Enterococcus faecium PZAP95 by microdilution test; procedure, shortened: as §1

MIC90 (Klebsiella pneumoniae [1]) | MIC90 (Enterococcus faecalis [2]) | MIC90 (Enterococcus gallinarum) | MIC90 (Pseudomonas aeruginosa [3]) | MIC90 (Pseudomonas aeruginosa [4]) | MIC90 (Pseudomonas aeruginosa [5]) | MIC90 (Pseudomonas aeruginosa [6]) | MIC90 (Staphylococcus aureus [7]) | MIC90 (Enterococcus faecium [8]) | MIC90 (Escherichia coli [9]) | MIC90 (Klebsiella pneumoniae [10]) | MIC90 (Acinetobacter sp. [11]) | MIC90 (Enterococcus faecalis [12]) | MIC90 (Escherichia coli [13]) | MIC90 (Pseudomonas aeruginosa [14]) | MIC90 [15] | MIC90 (Klebsiella pneumoniae [16]) | MIC90 (Staphylococcus hominis [17]) | MIC90 [18] | MIC90 (Staphylococcus aureus [19]) | Molecule | further results
32 mg/L | 256 mg/L | 16 mg/L | 64 mg/L | 64 mg/L | 64 mg/L | 64 mg/L | 32 mg/L | 8 mg/L | 32 mg/L | 8 mg/L | 64 mg/L | 256 mg/L | 32 mg/L | 32 mg/L | 8 mg/L | 32 mg/L | 4 mg/L | 8 mg/L | 64 mg/L | H-RIVQRIKKWLLKWKKLGY-NH2 | MIC90 (Enterococcus faecium [20]): 16 mg/L; MIC90 (Escherichia coli [21]): 16 mg/L; MIC90 [22]: 8 mg/L; MIC90 (Staphylococcus hominis [23]): 8 mg/L; MIC90 (Pseudomonas aeruginosa [24]): 64 mg/L; MIC90 (Klebsiella pneumoniae [25]): 32 mg/L; MIC90 (Enterococcus faecalis [26]): 128 mg/L; MIC90 (Acinetobacter sp. [27]): 32 mg/L; MIC90 (Pseudomonas aeruginosa [28]): 64 mg/L; MIC90 (Escherichia coli [29]): 32 mg/L; MIC90 (Enterococcus faecium [30]): 16 mg/L; MIC90 (Enterococcus faecalis [31]): 128 mg/L; MIC90 (Acinetobacter sp. [32]): 64 mg/L; MIC90 (Enterococcus faecium [33]): 16 mg/L
> 1020 mg/L | 256 mg/L | 32 mg/L | 64 mg/L | 128 mg/L | 64 mg/L | 128 mg/L | 32 mg/L | 16 mg/L | 128 mg/L | 1020 mg/L | 64 mg/L | 256 mg/L | 128 mg/L | 64 mg/L | 16 mg/L | > 1020 mg/L | 4 mg/L | 16 mg/L | 32 mg/L | H-WPKWWKWKRRWGRKKAKKRRG-NH2 | MIC90 (Enterococcus faecium [20]): 32 mg/L; MIC90 (Escherichia coli [21]): 128 mg/L; MIC90 [22]: 16 mg/L; MIC90 (Staphylococcus hominis [23]): 8 mg/L; MIC90 (Pseudomonas aeruginosa [24]): 64 mg/L; MIC90 (Klebsiella pneumoniae [25]): > 1020 mg/L; MIC90 (Enterococcus faecalis [26]): 128 mg/L; MIC90 (Acinetobacter sp. [27]): 32 mg/L; MIC90 (Pseudomonas aeruginosa [28]): 32 mg/L; MIC90 (Escherichia coli [29]): 128 mg/L; MIC90 (Enterococcus faecium [30]): 32 mg/L; MIC90 (Enterococcus faecalis [31]): 64 mg/L; MIC90 (Acinetobacter sp. [32]): 64 mg/L; MIC90 (Enterococcus faecium [33]): 32 mg/L
64 mg/L | 256 mg/L | 16 mg/L | 512 mg/L | 512 mg/L | 512 mg/L | 256 mg/L | 32 mg/L | 8 mg/L | 64 mg/L | 32 mg/L | 16 mg/L | 256 mg/L | 32 mg/L | 256 mg/L | 8 mg/L | 256 mg/L | 4 mg/L | 8 mg/L | 64 mg/L | CC[C@H](C)[C@H](N)C(=O)N[C@@H](CC(C)C)C(=O)N[C@@H](CCCNC(=N)N)C(=O)N[C@@H](Cc1c[nH]c2ccccc12)C(=O)N1CCC[C@H]1C(=O)N[C@@H](Cc1c[nH]c2ccccc12)C(=O)N[C@@H](Cc1c[nH]c2ccccc12)C(=O)N1CCC[C@H]1C(=O)N[C@@H](Cc1c[nH]c2ccccc12)C(=O)N[C@@H](CCCNC(=N)N)C(=O)N[C@@H](CCCNC(=N)N)C(=O)N[C@@H](CCCCN)C(N)=O.Cl.Cl.Cl.Cl.Cl [OMIGANAN PENTAHYDROCHLORIDE] (H-ILRWPWWPWRRK-NH2) | MIC90 (Enterococcus faecium [20]): 16 mg/L; MIC90 (Escherichia coli [21]): 64 mg/L; MIC90 [22]: 4 mg/L; MIC90 (Staphylococcus hominis [23]): 4 mg/L; MIC90 (Pseudomonas aeruginosa [24]): 512 mg/L; MIC90 (Klebsiella pneumoniae [25]): 1020 mg/L; MIC90 (Enterococcus faecalis [26]): 128 mg/L; MIC90 (Acinetobacter sp. [27]): 32 mg/L; MIC90 (Pseudomonas aeruginosa [28]): 256 mg/L; MIC90 (Escherichia coli [29]): 64 mg/L; MIC90 (Enterococcus faecium [30]): 16 mg/L; MIC90 (Enterococcus faecalis [31]): 128 mg/L; MIC90 (Acinetobacter sp. [32]): 8 mg/L; MIC90 (Enterococcus faecium [33]): 16 mg/L
16 mg/L | 128 mg/L | 32 mg/L | 64 mg/L | 64 mg/L | 64 mg/L | 64 mg/L | 32 mg/L | 8 mg/L | 32 mg/L | 16 mg/L | 16 mg/L | 256 mg/L | 32 mg/L | 64 mg/L | 16 mg/L | 64 mg/L | 4 mg/L | 8 mg/L | 128 mg/L | H-GLLKKWLKKWKEFKRIVGY-NH2 | MIC90 (Enterococcus faecium [20]): 16 mg/L; MIC90 (Escherichia coli [21]): 32 mg/L; MIC90 [22]: 8 mg/L; MIC90 (Staphylococcus hominis [23]): 8 mg/L; MIC90 (Pseudomonas aeruginosa [24]): 64 mg/L; MIC90 (Klebsiella pneumoniae [25]): 32 mg/L; MIC90 (Enterococcus faecalis [26]): 128 mg/L; MIC90 (Acinetobacter sp. [27]): 8 mg/L; MIC90 (Pseudomonas aeruginosa [28]): 64 mg/L; MIC90 (Escherichia coli [29]): 32 mg/L; MIC90 (Enterococcus faecium [30]): 16 mg/L; MIC90 (Enterococcus faecalis [31]): 128 mg/L; MIC90 (Acinetobacter sp. [32]): 16 mg/L; MIC90 (Enterococcus faecium [33]): 16 mg/L
